{"source": "ChEMBL document CHEMBL5046217", "about": "“Discovery of New Imidazo[2,1-b]thiazole Derivatives as Potent Pan-RAF Inhibitors with Promising In Vitro and In Vivo Anti-melanoma Activity” (J Med Chem, 2021)", "key": {"[1]": {"biological_target": "Serine/threonine-protein kinase B-raf (Homo sapiens, UniProt P15056)", "sequence (P15056 whole entry)": "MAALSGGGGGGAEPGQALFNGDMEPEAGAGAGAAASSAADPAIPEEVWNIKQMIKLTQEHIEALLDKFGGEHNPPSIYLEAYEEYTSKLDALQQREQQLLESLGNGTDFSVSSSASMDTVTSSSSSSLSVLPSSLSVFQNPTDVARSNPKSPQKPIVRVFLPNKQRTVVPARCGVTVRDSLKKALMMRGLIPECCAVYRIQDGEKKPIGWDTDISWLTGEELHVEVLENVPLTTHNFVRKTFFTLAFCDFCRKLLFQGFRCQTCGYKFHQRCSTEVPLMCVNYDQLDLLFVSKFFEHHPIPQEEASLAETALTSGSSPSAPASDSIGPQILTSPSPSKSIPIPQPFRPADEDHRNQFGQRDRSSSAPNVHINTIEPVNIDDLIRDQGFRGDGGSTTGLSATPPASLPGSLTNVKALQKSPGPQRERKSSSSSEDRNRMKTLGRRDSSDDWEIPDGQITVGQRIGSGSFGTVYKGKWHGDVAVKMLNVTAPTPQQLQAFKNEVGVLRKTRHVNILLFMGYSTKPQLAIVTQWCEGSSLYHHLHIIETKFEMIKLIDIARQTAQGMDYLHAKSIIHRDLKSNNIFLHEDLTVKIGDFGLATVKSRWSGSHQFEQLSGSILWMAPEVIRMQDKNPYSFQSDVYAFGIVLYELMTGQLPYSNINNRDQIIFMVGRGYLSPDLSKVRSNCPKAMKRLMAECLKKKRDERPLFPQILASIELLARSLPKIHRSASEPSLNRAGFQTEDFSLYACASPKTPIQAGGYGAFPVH", "assay": "Inhibition of human wild type BRAF using myelin basic protein as substrate in presence of [gamma-33P]ATP incubated for 40 mins by scintillation counting method", "procedure,_shortened": "(§1)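 Radiometric kinase assay run at Reaction Biology. Kinase (5−10 mU) in 25 mM Tris pH 7.5, 0.02 mM EGTA, 10 mM magnesium acetate with 0.66 mg/mL myelin basic protein and [γ-33P]ATP at 1 μM ATP. Reaction started with Mg-ATP and run 40 min at room temperature, then stopped with 3% phosphoric acid. Spotted on P30 filtermat, washed, scintillation counted.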"}, "[2]": {"assay": "Clearance in Sprague-Dawley rat at 5 mg/kg, iv by LC-MS/MS analysis", "format": "ADME, organism-based", "settings": "in vivo", "procedure,_shortened": "(§2)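 Male SD rats (7–8 weeks, 250–300 g), three per group, were dosed at 5 mg/kg i.v. or p.o. in 5% DMSO/40% PEG400/55% water. Rats were fasted 16 h before oral dosing. Serum was sampled every 30 min and measured by LC/MS/MS with carbamazepine as internal standard. Parameters came from non-compartmental analysis.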"}, "[3]": {"assay": "Stability in rat plasma assessed as parent compound remaining at 10 uM measured after 30 mins by LC-MS analysis", "format": "ADME, cell-free", "settings": "read-out: Stability", "procedure,_shortened": "(§3)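 About 10 μM compound shaken in human or rat plasma at 37 °C for 30 and 120 min. Acetonitrile added, samples centrifuged at 4 °C, and remaining parent in the supernatant quantified by LC−MS. Procaine and diltiazem run as references.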"}, "[4]": {"biological_target": "Mitogen-activated protein kinase 14 (Homo sapiens, UniProt Q16539)", "sequence (Q16539 whole entry)": "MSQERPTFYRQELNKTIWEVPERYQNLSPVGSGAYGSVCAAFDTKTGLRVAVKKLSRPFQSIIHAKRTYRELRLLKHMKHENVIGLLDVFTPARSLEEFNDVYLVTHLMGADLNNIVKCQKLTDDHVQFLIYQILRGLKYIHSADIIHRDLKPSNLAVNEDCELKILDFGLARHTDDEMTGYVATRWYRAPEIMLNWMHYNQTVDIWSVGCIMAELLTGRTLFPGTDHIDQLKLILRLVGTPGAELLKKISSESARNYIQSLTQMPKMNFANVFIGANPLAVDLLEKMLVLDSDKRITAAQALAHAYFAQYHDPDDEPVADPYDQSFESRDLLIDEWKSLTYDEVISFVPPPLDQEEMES", "assay": "Inhibition of MAPK14 (unknown origin) incubated for 1 hr by qPCR analysis", "procedure,_shortened": "(§4)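 Competition binding assay. Kinases were either T7-phage-tagged (grown in an E. coli BL21-derived host) or expressed in HEK-293 cells and DNA-tagged. […] Bound kinase was eluted with non-biotinylated ligand and quantified by qPCR.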"}, "[5]": {"assay": "Acute toxicity in Hsd:athymic nude-Foxn1nu mouse assessed as animal mortality at 500 to 1000 mg/kg", "format": "organism-based", "settings": "in vivo, dose 500-1000 mg/kg", "procedure,_shortened": "(§5)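 Male Hsd:Athymic Nude-Foxn1nu mice received the compound by injection at five single doses (50, 100, 250, 500 and 1000 mg/kg), with seven animals per dose group.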"}, "[6]": {"biological_target": "Serine/threonine-protein kinase/endoribonuclease IRE1 (Homo sapiens, UniProt O75460)", "sequence (O75460 whole entry)": "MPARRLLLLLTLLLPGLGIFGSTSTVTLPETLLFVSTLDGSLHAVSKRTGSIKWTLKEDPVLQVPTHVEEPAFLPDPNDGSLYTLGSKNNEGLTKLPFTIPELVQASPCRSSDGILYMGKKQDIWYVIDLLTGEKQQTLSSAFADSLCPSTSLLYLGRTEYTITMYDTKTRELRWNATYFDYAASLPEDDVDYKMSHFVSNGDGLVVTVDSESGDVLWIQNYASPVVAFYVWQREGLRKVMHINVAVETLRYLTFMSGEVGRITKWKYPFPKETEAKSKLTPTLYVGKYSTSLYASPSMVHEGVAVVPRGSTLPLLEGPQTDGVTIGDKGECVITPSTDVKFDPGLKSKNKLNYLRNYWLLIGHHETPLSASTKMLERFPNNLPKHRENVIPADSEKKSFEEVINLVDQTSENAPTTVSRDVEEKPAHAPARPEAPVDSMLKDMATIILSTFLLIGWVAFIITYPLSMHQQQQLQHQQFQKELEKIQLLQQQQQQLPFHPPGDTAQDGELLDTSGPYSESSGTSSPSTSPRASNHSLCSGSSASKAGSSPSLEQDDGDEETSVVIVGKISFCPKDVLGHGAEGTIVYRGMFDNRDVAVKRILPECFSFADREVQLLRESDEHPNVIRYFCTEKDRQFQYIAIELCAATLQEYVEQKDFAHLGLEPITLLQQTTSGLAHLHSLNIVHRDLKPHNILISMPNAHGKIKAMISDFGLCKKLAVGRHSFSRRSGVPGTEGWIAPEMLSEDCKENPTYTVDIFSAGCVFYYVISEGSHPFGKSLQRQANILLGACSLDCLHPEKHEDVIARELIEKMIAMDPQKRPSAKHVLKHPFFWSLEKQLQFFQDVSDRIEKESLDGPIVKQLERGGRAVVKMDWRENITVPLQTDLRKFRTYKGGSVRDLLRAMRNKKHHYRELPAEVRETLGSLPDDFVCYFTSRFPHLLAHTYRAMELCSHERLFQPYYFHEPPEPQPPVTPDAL", "assay": "Inhibition of ERN1 (unknown origin) incubated for 1 hr by qPCR analysis", "procedure,_shortened": "as §4"}, "[7]": {"assay": "Stability in rat plasma assessed as parent compound remaining at 10 uM measured after 120 mins by LC-MS analysis", "format": "ADME, cell-free", "settings": "read-out: Stability", "procedure,_shortened": "as §3"}, "[8]": {"biological_target": "Serine/threonine-protein kinase B-raf (Homo sapiens, UniProt P15056, V600E)", "assay": "Inhibition of human BRAF V600E mutant using myelin basic protein as substrate in presence of [gamma-33P]ATP incubated for 40 mins by scintillation counting method", "procedure,_shortened": "as §1"}, "[9]": {"biological_target": "Homeodomain-interacting protein kinase 1 (Homo sapiens, UniProt Q86Z02)", "sequence (Q86Z02 whole entry)": "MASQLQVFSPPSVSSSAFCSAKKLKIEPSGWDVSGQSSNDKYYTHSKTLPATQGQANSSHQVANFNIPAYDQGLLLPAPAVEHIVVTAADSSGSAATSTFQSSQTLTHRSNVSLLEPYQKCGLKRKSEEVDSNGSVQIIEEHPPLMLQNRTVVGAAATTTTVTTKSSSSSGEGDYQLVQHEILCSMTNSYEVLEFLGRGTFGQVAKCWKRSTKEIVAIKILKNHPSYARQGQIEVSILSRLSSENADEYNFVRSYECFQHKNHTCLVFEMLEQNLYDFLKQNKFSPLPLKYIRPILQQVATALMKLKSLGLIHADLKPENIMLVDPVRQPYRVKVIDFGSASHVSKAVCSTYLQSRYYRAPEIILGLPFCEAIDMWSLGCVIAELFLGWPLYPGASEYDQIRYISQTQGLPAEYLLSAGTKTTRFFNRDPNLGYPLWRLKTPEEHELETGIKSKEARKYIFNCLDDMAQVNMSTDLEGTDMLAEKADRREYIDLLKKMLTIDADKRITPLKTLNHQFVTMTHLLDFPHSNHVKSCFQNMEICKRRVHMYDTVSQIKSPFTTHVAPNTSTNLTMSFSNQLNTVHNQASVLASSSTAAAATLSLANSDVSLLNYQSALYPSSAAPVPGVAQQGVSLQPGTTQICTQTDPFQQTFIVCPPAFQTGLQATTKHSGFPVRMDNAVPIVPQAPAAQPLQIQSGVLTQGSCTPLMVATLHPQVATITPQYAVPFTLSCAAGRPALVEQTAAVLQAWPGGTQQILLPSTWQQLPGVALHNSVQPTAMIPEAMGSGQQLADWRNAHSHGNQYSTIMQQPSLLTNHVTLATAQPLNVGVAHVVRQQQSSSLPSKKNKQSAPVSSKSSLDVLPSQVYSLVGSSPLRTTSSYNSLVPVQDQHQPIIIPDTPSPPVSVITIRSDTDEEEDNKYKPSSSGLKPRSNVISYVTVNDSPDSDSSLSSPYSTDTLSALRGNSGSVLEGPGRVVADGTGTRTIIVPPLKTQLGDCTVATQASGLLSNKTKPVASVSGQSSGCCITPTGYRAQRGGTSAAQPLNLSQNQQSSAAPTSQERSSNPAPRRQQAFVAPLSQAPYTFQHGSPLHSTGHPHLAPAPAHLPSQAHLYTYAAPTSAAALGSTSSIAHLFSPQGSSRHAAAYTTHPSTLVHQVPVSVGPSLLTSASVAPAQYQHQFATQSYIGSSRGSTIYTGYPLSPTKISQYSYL", "assay": "Inhibition of HIPK1 (unknown origin) incubated for 1 hr by qPCR analysis", "procedure,_shortened": "as §4"}, "[10]": {"assay": "Half life in Sprague-Dawley rat at 5 mg/kg, iv by LC-MS/MS analysis", "format": "ADME, organism-based", "settings": "in vivo", "procedure,_shortened": "as §2"}, "[11]": {"biological_target": "Mitogen-activated protein kinase 11 (Homo sapiens, UniProt Q15759)", "assay": "Inhibition of MAPK11 (unknown origin) incubated for 1 hr by qPCR analysis", "procedure,_shortened": "as §4"}, "[12]": {"assay": "Stability in human plasma assessed as parent compound remaining at 10 uM measured after 30 mins by LC-MS analysis", "format": "ADME, cell-free", "settings": "read-out: Stability", "procedure,_shortened": "as §3"}, "[13]": {"biological_target": "T1, Receptor-type tyrosine-protein kinase FLT3 (Homo sapiens, UniProt P36888)", "T1 sequence (P36888 whole entry)": "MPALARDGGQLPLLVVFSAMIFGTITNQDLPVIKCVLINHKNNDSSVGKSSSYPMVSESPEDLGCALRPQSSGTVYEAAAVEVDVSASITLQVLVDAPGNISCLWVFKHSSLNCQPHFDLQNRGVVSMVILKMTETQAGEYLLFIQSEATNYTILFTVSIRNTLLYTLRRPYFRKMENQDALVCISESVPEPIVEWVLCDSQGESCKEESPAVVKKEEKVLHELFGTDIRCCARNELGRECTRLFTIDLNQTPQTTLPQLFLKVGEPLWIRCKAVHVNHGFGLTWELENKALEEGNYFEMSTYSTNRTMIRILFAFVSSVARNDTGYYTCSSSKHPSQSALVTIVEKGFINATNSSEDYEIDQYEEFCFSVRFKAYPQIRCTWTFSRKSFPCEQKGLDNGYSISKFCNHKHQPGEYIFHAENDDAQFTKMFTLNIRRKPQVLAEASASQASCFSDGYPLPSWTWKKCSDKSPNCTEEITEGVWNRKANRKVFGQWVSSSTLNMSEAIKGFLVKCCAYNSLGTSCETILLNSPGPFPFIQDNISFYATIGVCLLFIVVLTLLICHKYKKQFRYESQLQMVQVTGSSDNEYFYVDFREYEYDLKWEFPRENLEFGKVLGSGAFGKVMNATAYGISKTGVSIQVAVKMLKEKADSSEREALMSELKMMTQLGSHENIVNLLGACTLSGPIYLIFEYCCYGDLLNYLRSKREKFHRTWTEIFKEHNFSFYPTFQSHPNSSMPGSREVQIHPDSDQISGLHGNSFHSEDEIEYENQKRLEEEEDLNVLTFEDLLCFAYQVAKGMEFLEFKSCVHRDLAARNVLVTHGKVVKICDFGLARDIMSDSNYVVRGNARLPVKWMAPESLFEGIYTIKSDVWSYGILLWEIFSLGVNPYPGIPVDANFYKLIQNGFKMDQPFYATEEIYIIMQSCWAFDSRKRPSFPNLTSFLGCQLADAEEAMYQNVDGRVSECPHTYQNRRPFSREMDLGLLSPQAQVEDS", "assay": "Inhibition of FLT3 (unknown origin) incubated for 1 hr by qPCR analysis", "procedure,_shortened": "as §4"}, "[14]": {"assay": "Acute toxicity in Hsd:athymic nude-Foxn1nu mouse at 50 to 250 mg/kg", "format": "organism-based", "settings": "in vivo, dose 50-250 mg/kg", "procedure,_shortened": "as §5"}, "[15]": {"biological_target": "Tyrosine-protein kinase ABL1 (Homo sapiens, UniProt P00519)", "sequence (P00519 whole entry)": "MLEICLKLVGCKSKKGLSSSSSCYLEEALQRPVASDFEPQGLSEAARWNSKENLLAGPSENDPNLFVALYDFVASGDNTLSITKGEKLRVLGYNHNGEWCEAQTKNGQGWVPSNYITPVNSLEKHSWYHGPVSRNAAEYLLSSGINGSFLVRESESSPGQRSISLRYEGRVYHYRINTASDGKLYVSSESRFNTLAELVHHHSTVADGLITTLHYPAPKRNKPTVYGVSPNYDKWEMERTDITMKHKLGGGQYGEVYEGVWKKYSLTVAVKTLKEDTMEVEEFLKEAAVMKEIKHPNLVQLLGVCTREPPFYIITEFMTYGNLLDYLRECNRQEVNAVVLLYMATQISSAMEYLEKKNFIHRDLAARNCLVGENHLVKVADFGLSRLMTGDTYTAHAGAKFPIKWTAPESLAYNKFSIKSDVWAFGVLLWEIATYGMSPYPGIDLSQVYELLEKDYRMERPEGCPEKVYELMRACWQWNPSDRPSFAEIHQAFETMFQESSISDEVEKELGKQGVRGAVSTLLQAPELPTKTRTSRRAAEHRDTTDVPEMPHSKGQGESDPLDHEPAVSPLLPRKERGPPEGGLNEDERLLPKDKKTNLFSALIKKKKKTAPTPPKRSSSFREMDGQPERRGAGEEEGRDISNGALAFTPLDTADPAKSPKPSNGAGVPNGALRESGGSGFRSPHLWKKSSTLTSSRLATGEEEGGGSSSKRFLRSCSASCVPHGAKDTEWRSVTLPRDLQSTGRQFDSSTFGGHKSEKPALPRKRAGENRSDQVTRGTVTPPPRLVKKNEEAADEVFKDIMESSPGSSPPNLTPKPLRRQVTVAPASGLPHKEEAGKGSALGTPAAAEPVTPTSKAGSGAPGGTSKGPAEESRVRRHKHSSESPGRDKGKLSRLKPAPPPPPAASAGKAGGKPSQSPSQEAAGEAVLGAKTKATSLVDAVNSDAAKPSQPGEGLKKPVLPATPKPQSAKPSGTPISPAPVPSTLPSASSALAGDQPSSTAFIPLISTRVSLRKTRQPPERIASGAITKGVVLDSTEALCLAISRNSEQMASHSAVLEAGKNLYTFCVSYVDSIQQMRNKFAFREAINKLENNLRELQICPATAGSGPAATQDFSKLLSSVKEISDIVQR", "assay": "Inhibition of ABL1 (unknown origin) incubated for 1 hr by qPCR analysis"}, "[16]": {"assay": "Stability in human plasma assessed as parent compound remaining at 10 uM measured after 120 mins by LC-MS analysis", "format": "ADME, cell-free", "settings": "read-out: Stability", "procedure,_shortened": "as §3"}, "[17]": {"assay": "Oral bioavailability in Sprague-Dawley rat at 5 mg/kg by LC-MS/MS analysis", "format": "ADME, organism-based", "settings": "in vivo", "procedure,_shortened": "(§6)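 Male SD rats, 7−8 weeks, 250−300 g, three per group, dosed 5 mg/kg IV or PO. Vehicle was 5% DMSO/40% PEG400/55% water. Rats fasted 16 h before oral dosing. Samples taken every 30 min and measured by LC/MS/MS with carbamazepine as internal standard. Parameters from non-compartmental analysis of plasma concentration–time profiles.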"}, "[18]": {"biological_target": "Mitogen-activated protein kinase 8 (Homo sapiens, UniProt P45983)", "assay": "Inhibition of MAPK8 (unknown origin) incubated for 1 hr by qPCR analysis", "procedure,_shortened": "as §4"}, "[19]": {"assay": "Apparent permeability across apical to basolateral side in human Caco-2 cells at 5 uM measured every 15 mins for 1 hr by LC-MS/MS analysis", "format": "ADME, cell-based"}, "[20]": {"assay": "Cmax in Sprague-Dawley rat at 5 mg/kg, po by LC-MS/MS analysis", "format": "ADME, organism-based", "set-up": "route oral, dose 5 mg/kg", "settings": "in vivo", "procedure,_shortened": "as §2"}, "[21]": {"assay": "Tmax in Sprague-Dawley rat at 5 mg/kg, po by LC-MS/MS analysis", "format": "ADME, organism-based", "settings": "in vivo", "procedure,_shortened": "as §6"}, "[22]": {"biological_target": "Mitogen-activated protein kinase kinase kinase 20 (Homo sapiens, UniProt Q9NYL2)", "assay": "Inhibition of ZAK (unknown origin) incubated for 1 hr by qPCR analysis", "procedure,_shortened": "as §4"}, "[23]": {"biological_target": "Fibroblast growth factor receptor 1 (Homo sapiens, UniProt P11362)", "assay": "Inhibition of FGFR1 (unknown origin) incubated for 1 hr by qPCR analysis"}, "[24]": {"biological_target": "RAF proto-oncogene serine/threonine-protein kinase (Homo sapiens, UniProt P04049)", "sequence (P04049 whole entry)": "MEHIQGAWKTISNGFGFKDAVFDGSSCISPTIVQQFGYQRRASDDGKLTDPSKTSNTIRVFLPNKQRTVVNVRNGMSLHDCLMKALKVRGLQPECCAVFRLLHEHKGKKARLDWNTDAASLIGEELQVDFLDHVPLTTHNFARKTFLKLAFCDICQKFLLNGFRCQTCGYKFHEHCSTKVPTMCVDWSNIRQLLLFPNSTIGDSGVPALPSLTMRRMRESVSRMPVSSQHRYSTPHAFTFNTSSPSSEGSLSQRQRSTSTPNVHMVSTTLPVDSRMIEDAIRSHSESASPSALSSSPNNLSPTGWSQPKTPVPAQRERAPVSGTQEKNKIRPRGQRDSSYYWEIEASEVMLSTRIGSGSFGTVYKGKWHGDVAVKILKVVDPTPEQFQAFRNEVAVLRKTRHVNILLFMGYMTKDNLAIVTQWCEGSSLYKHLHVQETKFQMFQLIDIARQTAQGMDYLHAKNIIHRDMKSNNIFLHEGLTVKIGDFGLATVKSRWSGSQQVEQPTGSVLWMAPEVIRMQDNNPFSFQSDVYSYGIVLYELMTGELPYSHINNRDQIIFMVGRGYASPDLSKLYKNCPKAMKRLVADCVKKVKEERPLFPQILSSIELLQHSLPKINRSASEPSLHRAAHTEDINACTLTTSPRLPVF", "assay": "Inhibition of human wild type CRAF using myelin basic protein as substrate in presence of [gamma-33P]ATP incubated for 40 mins by scintillation counting method"}, "[25]": {"assay": "Apparent permeability across basolateral to apical side in human Caco-2 cells at 5 uM measured every 15 mins for 1 hr by LC-MS/MS analysis", "format": "ADME, cell-based"}, "[26]": {"assay": "Volume of distribution in Sprague-Dawley rat at 5 mg/kg, iv by LC-MS/MS analysis", "format": "ADME, organism-based", "settings": "in vivo", "procedure,_shortened": "as §6"}, "[27]": {"assay": "Half life in Sprague-Dawley rat at 5 mg/kg, po by LC-MS/MS analysis", "format": "ADME, organism-based", "settings": "in vivo", "procedure,_shortened": "as §2"}}, "data": [{"smiles": "CN1CCN(CCNc2nccc(-c3c(-c4cccc(O)c4)nc4sccn34)n2)S1(=O)=O", "values": [{"measurement": "IC50", "setting": "[1]", "value": 2, "unit": "nM"}, {"measurement": "clearance", "setting": "[2]", "value": 2.07, "unit": "mL/min/kg"}, {"measurement": "remaining at 0.5 h, 10 µM", "setting": "[3]", "value": 90.6, "unit": "%"}, {"measurement": "IC50", "setting": "[4]", "value": 1020, "unit": "nM"}, {"measurement": "Activity", "setting": "[5]", "value": "Toxic"}, {"measurement": "IC50", "setting": "[6]", "value": 11300, "unit": "nM"}, {"measurement": "remaining at 2 h, 10 µM", "setting": "[7]", "value": 76.6, "unit": "%"}, {"measurement": "IC50", "setting": "[8]", "value": 0.07, "unit": "nM"}, {"measurement": "IC50", "setting": "[9]", "value": 3780, "unit": "nM"}, {"measurement": "half-life", "setting": "[10]", "value": 1.72, "unit": "h"}, {"measurement": "IC50", "setting": "[11]", "value": 820, "unit": "nM"}, {"measurement": "remaining at 0.5 h, 10 µM", "setting": "[12]", "value": 97.2, "unit": "%"}, {"measurement": "IC50", "setting": "[13]", "value": 1510, "unit": "nM"}, {"measurement": "Activity", "setting": "[14]", "value": "Non-Toxic"}, {"measurement": "IC50", "setting": "[15]", "value": 12400, "unit": "nM"}, {"measurement": "remaining at 2 h, 10 µM", "setting": "[16]", "value": 95.4, "unit": "%"}, {"measurement": "bioavailability", "setting": "[17]", "value": 6.59, "unit": "%"}, {"measurement": "IC50", "setting": "[18]", "value": 910, "unit": "nM"}, {"measurement": "Papp A→B at 1 h, 5 µM", "setting": "[19]", "value": 14.2, "unit": "×10⁻⁶ cm/s"}, {"measurement": "Cmax", "setting": "[20]", "value": 96.9, "unit": "ng/mL"}, {"measurement": "Tmax", "setting": "[21]", "value": 2.08, "unit": "h"}, {"measurement": "IC50", "setting": "[22]", "value": 9010, "unit": "nM"}, {"measurement": "IC50", "setting": "[23]", "value": 13500, "unit": "nM"}, {"measurement": "IC50", "setting": "[24]", "value": 1.12, "unit": "nM"}, {"measurement": "Papp B→A at 1 h, 5 µM", "setting": "[25]", "value": 21.8, "unit": "×10⁻⁶ cm/s"}, {"measurement": "Vd", "setting": "[26]", "value": 0.578, "unit": "L/kg"}, {"measurement": "half-life", "setting": "[27]", "value": 3.35, "unit": "h"}]}]}
